Assay: Toxicity liver stage against HepG2, at 10uM
Format: cell-based
Design: test concentration 10 uM, cell line HepG2-A16-CD81EGFP
Conditions: human, HepG2-A16-CD81EGFP cells; read-out: INHIBITION
In short: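 Uninfected HepG2-A16-CD81EGFP cells, 3 × 10^3 per well, 1536-well, plated on prespotted compound at 10 μM final, parasite-free screening media added to match infected plates; puromycin 10 μM positive, DMSO 0.5% negative; run in parallel with 48 h PbLuc assay at 37 °C, 5% CO2; viability by CellTiter-Glo luminescence, normalized to controls.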

Compound | cytotoxicity at 10 µM [%]
O=C(NC[C@H]1OC[C@@H](NC2CCC(F)(F)CC2)[C@@H]1O)c1ccccc1 | -4.1
O=C(Cn1ccc2ccc(F)cc21)NC[C@@H]1CCCN2CCCC[C@H]12 | 14
O=S1(=O)CCC(S(=O)(=O)c2cccc(S(=O)(=O)N3CCOCC3)c2)C1 (stereo not given) | 3.42
CCN(CC)c1nc2ccsc2c(=O)n1CCC(=O)NC1CCCC1 | 7.19
O=C(NC1CC1)[C@H]1COC[C@H]2CN(c3ncc(F)cn3)C[C@H]21 | -0.664
CCn1cc2c(n1)C(COC)CN(Cc1ccoc1)C2 (stereo not given) | 7.89
O=C(c1ccco1)N1CCCC2(CCN(CCN3CCCC3)C2=O)C1 (stereo not given) | -4.73
CC(C)N1CCC2(CC1)NC(=O)c1cc(Br)ccc1-n1nnnc12 | 9.26
Cc1nc(CC(=O)N2CCc3nc(-c4cnccn4)nc(O)c3C2)cs1 | 16.2
Cc1cccnc1C(Cc1ccsc1)NC(=O)Cn1cccnc1=O (stereo not given) | 3.08
CC(=O)N1CC2(CCCCN2Cc2ccc(Cl)cc2)Cc2ccccc21 (stereo not given) | 14.5
FC(F)Oc1ccccc1CNCc1cc(Br)c2c(c1)OCO2 | 10.7
Cc1ccc(C(=O)NCC(C)Cn2cccn2)c(=O)[nH]1 (stereo not given) | 3.14
O=C1OCCC1N1CCN(c2ccccn2)CC1 (stereo not given) | 7.37
Cn1cc(CCNC(=O)c2cc3ccccc3nc2N2CCCC2)cn1 | -1.29
COc1ccc2c(c1)NC(=O)C2OC(=O)Cc1ccccc1C (stereo not given) | 45.2
Cc1cc(NC(=O)C(C)NCCn2cccn2)no1 (stereo not given) | 10.6
O=S(=O)(c1cc2ccccc2o1)N1CCCC1 | 20.2
Cc1noc(C)c1CNc1cccc(C(=O)N(C)c2ccccc2)c1 | 17.5
CCN1CCN(C(C)CNC(=O)Nc2nc3ccccc3s2)CC1 (stereo not given) | -2.32
O=C(c1ccc(F)c(Br)c1)N1CCCN2CCCC2C1 (stereo not given) | -0.746
CNS(=O)(=O)c1cccc(C(C)NCc2ccc(F)c(F)c2)c1 (stereo not given) | 16.2

Compound | cytotoxicity at 10 µM [%]
CCCC(NC(=O)c1cc(C)c(F)cc1F)c1nnn[nH]1 (stereo not given) | -2.59
CCN(CC1CN(Cc2cccc(C#N)c2)CCO1)c1cccnn1 (stereo not given) | 17
Cc1ccc(C(=O)NCCNCC2CNc3ccnn3C2)cc1F (stereo not given) | -1.62
Cc1ncc(CN(C)C2CCCN(c3cccnn3)C2)s1 (stereo not given) | 0.709
O=C(CCc1ccsc1)NC1CCN(c2cccc(F)c2)CC1 | -3.89
Cn1cc(NC(=O)CCc2ccsc2)ccc1=O | -2.9
Cc1nc(CCNC(Cc2ccncc2)C(F)(F)F)cs1 (stereo not given) | -1.48
CN1CCN(c2ccc(F)cc2C(N)=O)CC1 | 6.11
CCN(C)S(=O)(=O)N(CC)Cc1cccc(-c2ccncc2)c1 | -11.5
Cc1nnc(C(C)N(C)Cc2c(C)nn(-c3ccccc3C)c2C)o1 (stereo not given) | -1.07
CC(=O)N1CCC(C(=O)NC(C)c2cccc(OC(F)F)c2)CC1 (stereo not given) | -8.2
CC(NCc1cnc(C2CCC2)s1)c1ccc(-n2cccn2)cc1 (stereo not given) | 7.67
COc1ncc(Cl)c(NCc2ccc(C(=O)N(C)C)cc2)n1 | 9.95
Cn1c(=O)oc2cc(Nc3ncc(C#N)cc3Cl)ccc21 | 4.93
CN1CC(Nc2ccc(Br)cc2C#N)CCC1=O (stereo not given) | 8.25
CCc1ccc(C(=O)O)cc1S(=O)(=O)N(C)c1cccc(C)c1 | -8.2
N#Cc1cccc(OCC(=O)N(Cc2ccncc2)C2CC2)c1 | -44.2
OCc1cc2ccccc2nc1NCC1CC1 | -46.2
O=C(CN1CCOC(Cn2cccn2)C1)NC(C1CC1)C1CC1 (stereo not given) | -42.1
Cc1cnc(CCN(C)C(=O)c2cccc(C)c2O)s1 | -2.48
CN(CCS(=O)(=O)c1cc(Cl)ccc1Cl)CC(=O)Nc1cccc(F)c1 | 13.9
Cn1cc(C(=O)OCC(N)=O)c(-c2ccc(F)cc2F)n1 | -7.85

Compound | cytotoxicity at 10 µM [%]
CC(=O)N1CCCN(C(=O)c2oc(Br)cc2C)CC1 | -13.6
COc1cc(N2CCC3(CC(=O)N(Cc4csc(C)n4)C3)C2)ncn1 (stereo not given) | -104
CN(C)S(=O)(=O)N1CCC2(COCc3cnc(-c4cccnc4)nc32)C1 (stereo not given) | -115
CN(C)C(=O)N1CCc2c(COCC3CC3)cncc2C1 | -68.2
CN(C)C(=O)CC1CC2(CCNCC2)c2cc(F)ccc21 (stereo not given) | 6.54
COCCn1c2c(ccc1=O)CC(NS(C)(=O)=O)CC2 (stereo not given) | 8.8
COc1ccccc1Nc1nc2c(s1)C(=O)CN(C(=O)CC(C)C)C2 | 61.2
COc1cccc(C(=O)C2CCCN(c3cc(C#N)ccn3)C2)c1 (stereo not given) | 1.85
O=S(=O)(CCNCc1cc(O)c2cc(F)ccc2n1)N1CCCC1 | -39.5
CN(CC(=O)N1CC(C)(C)[C@@](C)(O)C1)Cc1ccncc1 | -49.4
O=C(NCC1CCCN(C(=O)NCCc2ccccc2)C1)c1ccco1 (stereo not given) | -4.66
CC(C)N1CCOC(CC(=O)N2CCCN(Cc3ccncc3)CC2)C1 (stereo not given) | -7.49
CSc1ccc(CN(C(=O)c2cc(=O)[nH]c(=O)[nH]2)C2CC2)cc1 | -44.8
Cc1ccccc1-n1ncc(C(C)N)c1C (stereo not given) | -8.23
CN(C(=O)CC1=CCCCC1)C1CCCN(CCc2ccccc2)C1 (stereo not given) | 7.23
CCN(Cc1noc(C)n1)C(=O)CCn1c(C)cc2ccccc21 | -3.97
Cc1ncsc1CCC(=O)N1CCn2cccc2C1c1cccnc1 (stereo not given) | -9.57
CNc1nc(C(=O)N2CCCC(CO)(CCCOC)C2)cs1 (stereo not given) | 7.43
CC(C)N1CCCC(C(=O)N2CCN(c3nsc4ccccc34)CC2)C1 (stereo not given) | 2.81
COCCN1CCC(C(=O)N(C)CCOc2ccc(C)cc2Cl)C1 (stereo not given) | 13.4
O=C1CCCN1CCC1CCCCN1C(=O)c1ccc(SCCO)cc1 (stereo not given) | -43
CC(C)N1CCC(CC(=O)N2CCN(Cc3nccn3C)CC2)CC1 | -3.91

Compound | cytotoxicity at 10 µM [%]
CCCn1ncc(C(=O)NC2CCN(C3CCOCC3)CC2)c1C | 5.66
CC(=O)NC1CCN(c2nc(N(C)C)nc3c2CCN(C(C)=O)C3)CC1 | 0.541
CN(Cc1ccncn1)c1nccc(CCC(F)(F)F)n1 | 11.2
CCN(C)C[C@@H]1CN(S(=O)(=O)c2ccc(C#N)cc2)C[C@@H]1CO | 13.5
CCn1nc(C)cc1S(=O)(=O)N1CCC2(CCCN(C(C)C)C2=O)C1 (stereo not given) | -16.3
CCC(C)N(Cc1cccnc1)Cc1cc2c(cc1Cl)OCO2 (stereo not given) | 6.16
CCCc1nc(N(C)Cc2cnc(NC)nc2)c2cnn(C)c2n1 | 3.42
Cc1cc(C)n2ncc(CN3CCC(n4cc(CCO)nn4)CC3)c2n1 | 6.59
CN1CC(c2n[nH]c(=O)n2-c2cccc(Cl)c2)CC1=O (stereo not given) | 3.24
CS(=O)(=O)N1CCN(c2ccnc(N3CCCCC3)n2)CC1 | -0.359
O=C1CC[C@H]2CN(C3CCOCC3)CC[C@H]2N1CCC1=CCCCC1 | -4.76
O=C(CC1=CCCCC1)N1CCC(Cn2cc(CCO)nn2)CC1 | 3.88
O=c1cc(CN2CCCC(CCc3c(F)cccc3F)C2)[nH]c(=O)[nH]1 (stereo not given) | -3.88
CC(C)(O)C1CCN(C(=O)Nc2nc(-c3ccccc3)ns2)CC1 | 5.68
OCCN1CCN(Cc2coc(-c3ccccc3)n2)CC1 | -5.03
CCc1ccsc1C(=O)N1CCCN(Cc2cnn(CC)c2)CC1 | 0.501
Cc1ccc(OCC(O)CN2CCc3c(ncn3C3CC3)C2)cc1 (stereo not given) | 0.2
Cc1ccc(-c2nc(CN3CCOC(CN(C)C)C3)co2)cc1 (stereo not given) | -4.23
Cc1nnc2n1CCN(CCOc1ccccc1C#N)C2 | -4.53
Cc1cn2nc(N3CCN(Cc4c(C)noc4C)CC3)sc2n1 | -8.81
CCn1cnnc1CNC(=O)N(C)Cc1ccc2c(c1)OCO2 | -5.83
COCc1nc(C(=O)N2CCCC(n3ccnc3)C2)cs1 (stereo not given) | -2.12

Compound | cytotoxicity at 10 µM [%]
Cc1noc(C)c1CN1CCN(C(C)c2nc(C3CC3)no2)CC1 (stereo not given) | -16.5
CN(Cc1cn2ccccc2c1C#N)C1CCCN(c2cccnn2)C1 (stereo not given) | -11.9
Cc1ccc(CN2CCc3c(nnn3C)C2COCc2ccccc2)s1 (stereo not given) | -110
Cn1cc(N2CC[C@@H]3CN(Cc4ccncc4)C[C@H]3C2=O)cn1 | -103
Cc1ccc(N2CCC3(CC2)CCN(C2CCOCC2)CC3)nn1 | 5.5
CC(C)N1CCC2(CC1)CC(CC(N)=O)c1ccc(F)cc12 (stereo not given) | 12.8
O=C(c1cscn1)N1CCc2c(COCC3CC3)cncc2C1 | -105
Cc1ncsc1CN1CCn2c(COc3cccnc3)cnc2C1C (stereo not given) | 9.16
Cc1ccc(CN2CC[C@@H]3OCCN(Cc4ccncc4)[C@H]3CC2)s1 | 6.84
c1cc(CN2C[C@@H]3OCCN(CC4CC4)[C@@H]3C2)n[nH]1 | -109
CS(=O)(=O)N1CCC2(CC1)CC(NCC1CC1)c1ccccc12 (stereo not given) | -111
CN(Cc1ccncc1)C1CC2(CCN(c3ncccn3)CC2)C1 | 13.1
CCN1c2ccc(-c3cncn3CC(=O)NC(C)(C)C)cc2CC1C (stereo not given) | -0.579
COc1ccc(C[C@H]2CN(Cc3ccoc3)CC[C@@H]2OC)cc1 | 2.51
O=C(c1cccc(F)c1)N1CC[C@H]2[C@H]1CCN2CC1CCOCC1 | -75.4
CN1CCO[C@@H]2CN(C(=O)c3ccc4ncccc4c3)CC[C@@H]2C1 | -112
COc1cccc(C(=O)N2CCc3nc(C4CCCN4)ncc3C2)c1 (stereo not given) | -7.28
CN1CC2(CCN(S(=O)(=O)C3CC3)CC2)c2ccccc21 | -4.35
CCN1C[C@H]2[C@@H](C1)N(S(=O)(=O)c1cccnc1)CC[C@H]2OC | -1.78
Cn1cnc2c1C(COCC1CC1)CN(C(=O)c1cscn1)C2 (stereo not given) | 0.922
NC1CC(C(F)(F)F)=NC=C1c1ccc(Cl)cc1 (stereo not given) | 50.2
O=C(c1cccc(CNCC=Cc2ccccc2)c1)N1CCCC1 | 9.46
